The structures appear in SMILES notation. Values after ≈ are worked out from the molar mass of the structure shown.

Assay [1] has as its system Pseudomonas aeruginosa. In words: Antibacterial activity against beta-lactams resistant Pseudomonas aeruginosa isolate expressing AmpC by macrodilution technique. Type of assay: functional. A digest of the protocol:
(§1)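 MICs by agar macrodilution on Mueller-Hinton agar with calibrated divalent cations. Isolates were graded susceptible, intermediate or resistant by CLSI breakpoints. Resistance was defined as a ≥fourfold MIC rise over reference strain PAO1. Resistance mechanisms were assigned by RT-PCR (PAO1-derived overexpressing mutants as controls) and gene complementation.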

Assay [2] deals with Pseudomonas aeruginosa. In words: Antibacterial activity against beta-lactams resistant Pseudomonas aeruginosa isolate expressing MexXY-OprM pump by macrodilution technique. Type of assay: functional. An outline of the steps:
as §1

In assay [3] the test system is Pseudomonas aeruginosa. The assay can be described thus: Antibacterial activity against beta-lactams resistant Pseudomonas aeruginosa isolate expressing AmpC, MexXY-OprM pump, TEM-2 by macrodilution technique. Type of assay: functional. An outline of the steps:
as §1

Assay [4] deals with Pseudomonas aeruginosa. In words: Antibacterial activity against wild type Pseudomonas aeruginosa PAO1 by macrodilution technique. In kind it is functional. An outline of the steps: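 Wild-type reference strain PAO1. MIC by agar macrodilution on Mueller-Hinton agar with calibrated divalent cations. It served as the baseline for defining a ≥fourfold MIC increase in clinical isolates, and as the expression reference in RT-PCR.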

Assay [5] relates to Pseudomonas aeruginosa. In words: Antibacterial activity against beta-lactams resistant Pseudomonas aeruginosa isolate expressing AmpC, MexAB-OprM pump by macrodilution technique. Type of assay: functional. An outline of the steps: (§2)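 Bloodstream P. aeruginosa isolates from patients in six French teaching hospitals (1999–2004). MICs by agar macrodilution on Mueller-Hinton agar with calibrated divalent cations. Isolates were graded susceptible, intermediate or resistant by CLSI breakpoints. Resistance was defined as a ≥fourfold MIC rise over reference strain PAO1. Resistance mechanisms were assigned by RT-PCR (PAO1-derived overexpressing mutants as controls) and gene complementation.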

For assay [6], the system named is Pseudomonas aeruginosa. The assay can be described thus: Antibacterial activity against beta-lactams resistant Pseudomonas aeruginosa isolate expressing MexXY-OprM pump, TEM-2 by macrodilution technique. In kind it is functional. A digest of the protocol: as §1
The test system of assay [7] is Pseudomonas aeruginosa. In words: Antibacterial activity against beta-lactams resistant Pseudomonas aeruginosa isolate expressing MexAB-OprM pump, MexXY-OprM pump by macrodilution technique. In kind it is functional. A digest of the protocol: as §1
Assay [8] concerns Pseudomonas aeruginosa. The assay can be described thus: Antibacterial activity against Pseudomonas aeruginosa clinical isolates assessed as resistant rate by macrodilution technique. Type of assay: functional.
The subject of assay [9] is Pseudomonas aeruginosa. The assay can be described thus: Antibacterial activity against beta-lactams resistant Pseudomonas aeruginosa isolate expressing OXA2 by macrodilution technique. Type of assay: functional. A digest of the protocol: as §1
The subject of assay [10] is Pseudomonas aeruginosa. In words: Antibacterial activity against beta-lactams resistant Pseudomonas aeruginosa isolate expressing PSE-1, MexXY-OprM pump by macrodilution technique. Type of assay: functional. A digest of the protocol:
as §1

Assay [11] has as its system Pseudomonas aeruginosa. The assay can be described thus: Antibacterial activity against beta-lactams resistant Pseudomonas aeruginosa isolate expressing PSE-1 by macrodilution technique. Type of assay: functional. An outline of the steps: as §1
Assay [12] concerns Pseudomonas aeruginosa. The assay can be described thus: Antibacterial activity against beta-lactams resistant OprD-deficient Pseudomonas aeruginosa isolate by macrodilution technique. Type of assay: functional. An outline of the steps: as §1
Assay [13] concerns Pseudomonas aeruginosa. The assay can be described thus: Antibacterial activity against Pseudomonas aeruginosa clinical isolates assessed as susceptible rate by macrodilution technique. Type of assay: functional.
Assay [14] has as its system Pseudomonas aeruginosa. The assay can be described thus: Antibacterial activity against beta-lactams resistant Pseudomonas aeruginosa isolate expressing AmpC, MexAB-OprM pump, MexXY-OprM pump by macrodilution technique. Type of assay: functional. An outline of the steps:
as §1

Assay [15] deals with Pseudomonas aeruginosa. The assay can be described thus: Antibacterial activity against Pseudomonas aeruginosa clinical isolate by macrodilution technique. In kind it is functional.
Assay [16] has as its system Pseudomonas aeruginosa. In words: Antibacterial activity against beta-lactams resistant Pseudomonas aeruginosa isolate expressing AmpC, MexXY-OprM pump by macrodilution technique. Type of assay: functional. An outline of the steps:
as §1

The test system of assay [17] is Pseudomonas aeruginosa. In words: Antibacterial activity against beta-lactams resistant Pseudomonas aeruginosa isolate expressing AmpC, PSE-1, MexXY-OprM pump by macrodilution technique. Type of assay: functional. A digest of the protocol: as §1
The subject of assay [18] is Pseudomonas aeruginosa. In words: Antibacterial activity against beta-lactams resistant Pseudomonas aeruginosa isolate expressing MexAB-OprM pump by macrodilution technique. In kind it is functional. An outline of the steps:
as §1

For assay [19], the system named is Pseudomonas aeruginosa. In words: Antibacterial activity against wild type Pseudomonas aeruginosa isolate by macrodilution technique. In kind it is functional. An outline of the steps:
as §1

For assay [20], the system named is Pseudomonas aeruginosa. In words: Antibacterial activity against fluoroquinolone-resistant Pseudomonas aeruginosa isolate with GyrA mutant by macrodilution technique.
Assay [21] relates to Pseudomonas aeruginosa. The assay can be described thus: Antibacterial activity against aminoglycoside-resistant Pseudomonas aeruginosa isolate expressing MexXY-OprM pump, ANT(2'')-1 by macrodilution technique. Type of assay: functional. An outline of the steps: as §2
Assay [22] deals with Pseudomonas aeruginosa. The assay can be described thus: Antibacterial activity against aminoglycoside-resistant Pseudomonas aeruginosa isolate expressing MexXY-OprM pump, AAC(6')-1 by macrodilution technique. In kind it is functional. A digest of the protocol: as §2
Assay [23] deals with Pseudomonas aeruginosa. The assay can be described thus: Antibacterial activity against aminoglycoside-resistant Pseudomonas aeruginosa isolate expressing MexXY-OprM pump, AAC(3')-1 by macrodilution technique. In kind it is functional. An outline of the steps:
as §2

The test system of assay [24] is Pseudomonas aeruginosa. In words: Antibacterial activity against aminoglycoside-resistant Pseudomonas aeruginosa isolate expressing ANT(2'')-1 by macrodilution technique. Type of assay: functional. A digest of the protocol: as §2
In assay [25] the test system is Pseudomonas aeruginosa. The assay can be described thus: Antibacterial activity against aminoglycoside-resistant Pseudomonas aeruginosa isolate expressing AAC(6')-1, ANT(2'')-1 by macrodilution technique. Type of assay: functional. A digest of the protocol:
as §2

The subject of assay [26] is Pseudomonas aeruginosa. The assay can be described thus: Antibacterial activity against aminoglycoside-resistant Pseudomonas aeruginosa isolate expressing MexXY-OprM pump by macrodilution technique. Type of assay: functional. An outline of the steps: as §2
Assay [27] concerns Pseudomonas aeruginosa. The assay can be described thus: Antibacterial activity against aminoglycoside-resistant Pseudomonas aeruginosa isolate expressing MexXY-OprM pump, AAC(6')-1, ANT(2'')-1 by macrodilution technique. Type of assay: functional. A digest of the protocol: as §2
The test system of assay [28] is Pseudomonas aeruginosa. The assay can be described thus: Antibacterial activity against aminoglycoside-resistant Pseudomonas aeruginosa isolate expressing MexXY-OprM pump, AAC(6')-1, AAC(3')-1 by macrodilution technique. In kind it is functional. An outline of the steps:
as §2

In assay [29] the test system is Pseudomonas aeruginosa. The assay can be described thus: Antibacterial activity against aminoglycoside-resistant Pseudomonas aeruginosa isolate expressing AAC(6')-1 by macrodilution technique. In kind it is functional. A digest of the protocol: as §2
Assay [30] has as its system Pseudomonas aeruginosa. The assay can be described thus: Antibacterial activity against MexXY-OprM pump-independent aminoglycoside-resistant Pseudomonas aeruginosa isolate by macrodilution technique. Type of assay: functional. An outline of the steps: as §2

As for `CC(C)(O/N=C(\C(=O)N[C@@H]1C(=O)N2C(C(=O)[O-])=C(C[n+]3ccccc3)CS[C@H]12)c1csc(N)n1)C(=O)O` [CEFTAZIDIME], the MIC came out at 16 µg/mL (≈ 29.3 µM) in the assay with Pseudomonas aeruginosa [1]; 2 µg/mL (≈ 3.66 µM) in the assay on Pseudomonas aeruginosa [2]; 32 µg/mL (≈ 58.5 µM) in the assay on Pseudomonas aeruginosa [3]; 1 µg/mL (≈ 1.83 µM) in the assay with Pseudomonas aeruginosa [4]; 4 µg/mL (≈ 7.32 µM) with Pseudomonas aeruginosa [5]; 8 µg/mL (≈ 14.6 µM) in the assay with Pseudomonas aeruginosa [6]. Moreover, the MIC worked out at 2 µg/mL (≈ 3.66 µM) against Pseudomonas aeruginosa [7]; 2 µg/mL (≈ 3.66 µM) in the assay on Pseudomonas aeruginosa [9]; 2 µg/mL (≈ 3.66 µM) against Pseudomonas aeruginosa [10]; 2 µg/mL (≈ 3.66 µM) in the assay with Pseudomonas aeruginosa [11]; 2 µg/mL (≈ 3.66 µM) against Pseudomonas aeruginosa [12]; 16 µg/mL (≈ 29.3 µM) with Pseudomonas aeruginosa [14]. For the same molecule, the MIC in the assay with Pseudomonas aeruginosa [16] was 8 µg/mL (≈ 14.6 µM); with Pseudomonas aeruginosa [17], 8 µg/mL (≈ 14.6 µM); against Pseudomonas aeruginosa [18] it was 4 µg/mL (≈ 7.32 µM). In addition, the Activity in the assay with Pseudomonas aeruginosa [8] was 3.3%; with Pseudomonas aeruginosa [13], 90%. The molecule also yielded an MIC50 with Pseudomonas aeruginosa [15] of 2 µg/mL (≈ 3.66 µM). Besides, in the assay with Pseudomonas aeruginosa [15], the MIC90 was 8 µg/mL (≈ 14.6 µM).

Turning to `CC1(C)S[C@@H]2[C@H](NC(=O)[C@H](C(=O)O)c3ccsc3)C(=O)N2[C@H]1C(=O)O` [TICARCILLIN], the MIC against Pseudomonas aeruginosa [1] was 64 µg/mL (≈ 166 µM); against Pseudomonas aeruginosa [2] it was 16 µg/mL (≈ 41.6 µM); against Pseudomonas aeruginosa [3], over 256 µg/mL; in the assay with Pseudomonas aeruginosa [19], 16 µg/mL (≈ 41.6 µM); with Pseudomonas aeruginosa [4], 16 µg/mL (≈ 41.6 µM); with Pseudomonas aeruginosa [5] it was 128 µg/mL (≈ 333 µM). The minimal inhibitory concentration (MIC) is over 256 µg/mL in the assay on Pseudomonas aeruginosa [6]; 128 µg/mL (≈ 333 µM) in the assay on Pseudomonas aeruginosa [7]; 128 µg/mL (≈ 333 µM) against Pseudomonas aeruginosa [9]; over 256 µg/mL in the assay with Pseudomonas aeruginosa [10]; over 256 µg/mL against Pseudomonas aeruginosa [11]; 16 µg/mL (≈ 41.6 µM) in the assay with Pseudomonas aeruginosa [12]. Moreover, the MIC is 128 µg/mL (≈ 333 µM) in the assay on Pseudomonas aeruginosa [14], 128 µg/mL (≈ 333 µM) in the assay on Pseudomonas aeruginosa [16], over 256 µg/mL with Pseudomonas aeruginosa [17] and 128 µg/mL (≈ 333 µM) in the assay with Pseudomonas aeruginosa [18]. Besides, the values for the Activity in the assay on Pseudomonas aeruginosa [8] and in the assay with Pseudomonas aeruginosa [13] were 10.8% and 77.5%, respectively. For the same molecule, the MIC50 against Pseudomonas aeruginosa [15] is 32 µg/mL (≈ 83.2 µM). For the same molecule, the MIC90 in the assay with Pseudomonas aeruginosa [15] is 256 µg/mL (≈ 666 µM).

For `C[C@H]1[C@H](NC(=O)/C(=N\OC(C)(C)C(=O)O)c2csc(N)n2)C(=O)N1S(=O)(=O)O` [AZTREONAM], the minimal inhibitory concentration (MIC) against Pseudomonas aeruginosa [5] and in the assay with Pseudomonas aeruginosa [6] was 8 µg/mL (≈ 18.4 µM) throughout.

`O=C(O)c1cn(C2CC2)c2cc(N3CCNCC3)c(F)cc2c1=O` [CIPROFLOXACIN] returned an MIC with Pseudomonas aeruginosa [20] of 16 µg/mL (≈ 48.3 µM).

Consider `NC[C@H]1O[C@H](O[C@H]2[C@H](O)[C@@H](O[C@H]3O[C@H](CO)[C@@H](O)[C@H](N)[C@H]3O)[C@H](N)C[C@@H]2N)[C@H](N)C[C@@H]1O` [TOBRAMYCIN], for which the minimum inhibitory concentration (MIC) is over 64 µg/mL against Pseudomonas aeruginosa [21]; over 64 µg/mL against Pseudomonas aeruginosa [22]; 1 µg/mL (≈ 2.14 µM) against Pseudomonas aeruginosa [19]; 0.5 µg/mL (≈ 1.07 µM) with Pseudomonas aeruginosa [4]; 2 µg/mL (≈ 4.28 µM) with Pseudomonas aeruginosa [23]; 16 µg/mL (≈ 34.2 µM) against Pseudomonas aeruginosa [24]. Further, the MIC in the assay on Pseudomonas aeruginosa [25] is 64 µg/mL (≈ 137 µM); in the assay with Pseudomonas aeruginosa [26], 2 µg/mL (≈ 4.28 µM); against Pseudomonas aeruginosa [27] it was 64 µg/mL (≈ 137 µM); with Pseudomonas aeruginosa [28], over 64 µg/mL; with Pseudomonas aeruginosa [29] it was 32 µg/mL (≈ 68.4 µM); against Pseudomonas aeruginosa [30], 2 µg/mL (≈ 4.28 µM). The values for the Activity with Pseudomonas aeruginosa [8] and in the assay with Pseudomonas aeruginosa [13] were 21.7% and 77.5%, respectively. Besides, the MIC50 with Pseudomonas aeruginosa [15] came out at 1 µg/mL (≈ 2.14 µM). For the same molecule, the MIC90 against Pseudomonas aeruginosa [15] is over 64 µg/mL.
